Assays:
[1] = Cytotoxicity against human U87MG cells after 24 hrs by MTT assay; assay type: functional, U-87MG ATCC; conditions: U-87 MG, read-out: ID50 (the source's name)
How it was run: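 U87-MG glioblastoma cells (ATCC) were grown in MEM with 10% FCS, 1% sodium pyruvate and 1% nonessential amino acids. Cells were seeded at 4 or 8×10^3/well and adhered overnight at 37 °C. They were exposed 24 h, in duplicate, to methanol-dissolved compounds diluted in medium, with a methanol blank. MTT (5 mg/mL stock) was added for 4 h, formazan dissolved in DMSO, and absorbance read at 550 nm.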

[2] = Cytotoxicity against human IMR90 cells after 24 hrs by MTT assay; assay type: cell-based, IMR-90; conditions: read-out: ID50
How it was run: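 IMR-90 embryonic fibroblasts (ATCC) were grown in DMEM with 10% FCS and 1% glutamine at 37 °C, 5% CO2. Cells were plated at 4 or 8×10^3/well and attached overnight. They were treated 24 h, in duplicate, with compounds from methanol stocks diluted in medium, with a methanol blank. MTT (5 mg/mL stock) was added for 4 h, formazan dissolved in DMSO, and read at 550 nm.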

[3] = Cytotoxicity against HUVEC after 24 hrs by MTT assay; assay type: cell-based; conditions: human, read-out: ID50
How it was run: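 Primary HUVEC from newborns, grown in DMEM/medium 199 with 20% FCS, 10 mM HEPES, heparin and ECGS at 37 °C, 5% CO2. Cells were seeded at 4 or 8×10^3/well and attached overnight. Compounds were added from methanol solutions diluted in medium, with a methanol blank, for 24 h in duplicate. MTT (5 mg/mL stock) was added for 4 h, formazan dissolved in DMSO, and A550 read.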

[4] = Cytotoxicity against human Hs 578T cells after 24 hrs by MTT assay; assay type: functional; conditions: read-out: ID50 (the source's name)
How it was run: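 Hs578T cells (ATCC) were maintained in DMEM with 10% FCS, 1% glutamine and 10 μg/mL insulin. Cells were seeded at 4 or 8×10^3/well and allowed to adhere overnight at 37 °C. They were exposed 24 h, in duplicate, to compounds in methanol diluted with medium, with a methanol blank. MTT (5 mg/mL stock) was added for 4 h, formazan dissolved in DMSO, and A550 measured.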

HT-1080 = experiment: Cytotoxicity against human HT1080 cells after 24 hrs by MTT assay; assay type: functional; conditions: HT-1080, 24 h, read-out: ID50 (the source's name)
How it was run: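 HT-1080 cells (ATCC) were kept in DMEM with 10% FCS, 1% glutamine and 1% vitamins at 37 °C, 5% CO2. Cells were seeded at 4 or 8×10^3/well and attached overnight, then exposed for 24 h in duplicate to methanol-dissolved compounds diluted in medium, with a methanol blank. MTT (5 mg/mL stock) was given for 4 h, formazan solubilized in DMSO, and absorbance read at 550 nm.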

MDA-MB-231 = experiment: Cytotoxicity against human MDA-MB-231 cells after 24 hrs by MTT assay; assay type: functional; conditions: MDA-MB-231, 24 h, read-out: ID50 (the source's name)
How it was run: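 MDA-MB-231 cells (ATCC) were cultured in Leibovitz's L-15 with 10% FCS. Cells were seeded at 4 or 8×10^3/well and attached overnight at 37 °C. Compounds dissolved in methanol and diluted in medium were added for 24 h in duplicate, with a methanol blank. MTT (5 mg/mL stock) was added for 4 h, formazan taken up in DMSO, and A550 recorded.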

CC(=O)O[C@H]1C[C@@H](C)[C@@H]2[C@@H](O)OC[C@@]3(C)CC(C)(C)[C@H]1[C@]23O [DIHYDROBOTRYDIAL]
> 10 µg/mL: IC50 [1] | CC50 at 24 h [2] | CC50 at 24 h [3] | IC50 [4] | IC50 (HT-1080) | IC50 (MDA-MB-231)

COC(=O)[C@H]1[C@H](C)C[C@H](OC(C)=O)[C@H]2C(C)(C)C[C@](C)(C(=O)OC)[C@@]12O [DIMETHYL BOTRYDIOATE]
> 10 µg/mL: IC50 [1] | CC50 at 24 h [2] | CC50 at 24 h [3] | IC50 [4] | IC50 (HT-1080) | IC50 (MDA-MB-231)

COC(=O)[C@@]1(C)CC(C)(C)[C@@H]2[C@@H](OC(C)=O)C[C@@H](C)[C@H](C=O)[C@@]21O [METHYL ACETYLBOTRYALOATE]
> 10 µg/mL: IC50 [1] | CC50 at 24 h [2] | CC50 at 24 h [3] | IC50 [4] | IC50 (HT-1080) | IC50 (MDA-MB-231)

COC(=O)[C@@]1(C)CC(C)(C)[C@@H]2[C@@H](O)C[C@@H](C)[C@H](C=O)[C@@]21O [METHYL BOTRYALOATE]
> 10 µg/mL: IC50 [1] | CC50 at 24 h [2] | CC50 at 24 h [3] | IC50 [4] | IC50 (HT-1080) | IC50 (MDA-MB-231)

COC(=O)[C@@]1(C)CC(C)(C)[C@H]2C1=C(C=O)[C@H](C)C[C@@H]2O [METHYL BOTRYENALOATE]
> 10 µg/mL: IC50 [1] | CC50 at 24 h [2] | CC50 at 24 h [3] | IC50 [4] | IC50 (HT-1080) | IC50 (MDA-MB-231)

C=CC1=C(/C(=C\C)CO)[C@@](C)(CO)CC1(C)C [SECOBOTRYTRIENDIOL]
> 10 µg/mL: IC50 [1] | CC50 at 24 h [2] | CC50 at 24 h [3] | IC50 [4] | IC50 (HT-1080) | IC50 (MDA-MB-231)

Source: ChEMBL document CHEMBL1150672, “Chemical transformations on botryane skeleton. Effect on the cytotoxic activity” (J Nat Prod, 2003)
